Target: Sigma non-opioid intracellular receptor 1 (Rattus norvegicus, UniProt Q9R0C9)
Experiment: Binding affinity towards sigma opioid receptor was determined in rat cerebral homogenate using [3H]haloperidol as radioligand
Outline: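 Male Sprague-Dawley rat cerebellum was homogenized in 50 mM Tris-HCl pH 7.7 and spun at 39000g for 15 min, three times in all. At least nine competitor concentrations were run with 1 nM [3H]haloperidol plus 25 nM spiperone (to block D2) on 3 mg wet-weight tissue for 90 min. Nonspecific binding was taken with 10 µM DTG. GF/C filtration, scintillation counting; Ki ± SEM, minimum three determinations.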

Chain of Sigma non-opioid intracellular receptor 1 (Q9R0C9 whole entry): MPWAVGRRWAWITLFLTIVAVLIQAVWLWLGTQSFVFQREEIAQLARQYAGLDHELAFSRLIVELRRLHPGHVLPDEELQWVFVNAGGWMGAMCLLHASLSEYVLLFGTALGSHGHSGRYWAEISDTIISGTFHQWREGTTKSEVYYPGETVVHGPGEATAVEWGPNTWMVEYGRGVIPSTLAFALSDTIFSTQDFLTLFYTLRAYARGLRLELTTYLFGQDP

Compared with C[C@H](Cc1ccccc1)NCC1CC1, CC(N)Cc1ccccc1 (racemic) [AMPHETAMINE] is higher in Ki: 0.664 µM for the first, greater than 50 µM for the second.

Going from C[C@H](Cc1ccccc1)NCCC(=O)c1ccccc1 to C[C@@H](Cc1ccccc1)NCCc1ccccc1, the Ki falls from 0.073 µM to 0.0048 µM (15-fold). The second binds more tightly here.

C[C@H](Cc1ccccc1)NCCOc1ccccc1 and C[C@H](Cc1ccccc1)NCCc1ccccc1 are within 1.5-fold of each other in Ki: 0.032 µM for the first, 0.046 µM for the second.

C[C@@H](Cc1ccccc1)N(C)CCc1ccccc1 and C[C@H](Cc1ccccc1)NCCCc1ccccc1 are within 1.5-fold of each other in Ki: 0.016 µM for the first, 0.014 µM for the second.

First: CC(Cc1ccccc1)NCCCCc1ccccc1 (racemic)
Second: C[C@H](Cc1ccccc1)NCc1ccccc1 [N-BENZYLAMPHETAMINE]
The Ki of the first is 26-fold lower: 0.0039 µM for the first, 0.103 µM for the second.
